Source: ChEMBL document CHEMBL1157616, “Identification of 2-anilino-9-methoxy-5,7-dihydro-6H-pyrimido[5,4-d][1]benzazepin-6-ones as dual PLK1/VEGF-R2 kinase inhibitor chemotypes by structure-based lead generation” (J Med Chem, 2010)
Calls of active or inactive are those of the source. The rule behind the calls is not given here.

How the values were obtained:
Insulin receptor = Insulin receptor (Homo sapiens, UniProt P06213); assay: Inhibition of INSR assessed as [33Pi] incorporation by microplate scintillation counting in presence of 1 uM ATP
Outline: (§1)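 Substrates: Poly(Glu,Tyr)4:1 for VEGFR2; Poly(Glu,Tyr) or Poly(Ala,Glu,Lys,Tyr) for INS-R; RBER-CHKtide or casein for PLK1. Incubated 30 °C, 80 min, stopped with 2% H3PO4. Singlicate; activity referenced to no-enzyme and no-inhibitor controls.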

NCI60 = assay: Antiproliferative activity against human NCI60 cells at 10 uM after 48 hrs by sulforhodamine B assay; type: functional, cell-based
Outline: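 NCI 60-cell-line prescreen with compound given once at 10 μM. Cells grown in RPMI 1640 with 5% FBS and 2 mM L-glutamine, plated 24 h before dosing, then exposed 48 h at 37 °C. Fixed with cold TCA, stained with SRB, absorbance read at 515 nm, and percent growth taken relative to time-zero and control wells.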

[1] = target: Serine/threonine-protein kinase PLK1 (Homo sapiens, UniProt P53350); assay: Inhibition of PLK1 assessed as [33Pi] incorporation by microplate scintillation counting in presence of 1 uM ATP
[2] = target: Vascular endothelial growth factor receptor 2 (Homo sapiens, UniProt P35968); assay: Inhibition of VEGFR2 assessed as [33Pi] incorporation by microplate scintillation counting in presence of 1 uM ATP; outline: as §1
Vascular endothelial growth factor receptor 2, sequence (P35968 whole entry): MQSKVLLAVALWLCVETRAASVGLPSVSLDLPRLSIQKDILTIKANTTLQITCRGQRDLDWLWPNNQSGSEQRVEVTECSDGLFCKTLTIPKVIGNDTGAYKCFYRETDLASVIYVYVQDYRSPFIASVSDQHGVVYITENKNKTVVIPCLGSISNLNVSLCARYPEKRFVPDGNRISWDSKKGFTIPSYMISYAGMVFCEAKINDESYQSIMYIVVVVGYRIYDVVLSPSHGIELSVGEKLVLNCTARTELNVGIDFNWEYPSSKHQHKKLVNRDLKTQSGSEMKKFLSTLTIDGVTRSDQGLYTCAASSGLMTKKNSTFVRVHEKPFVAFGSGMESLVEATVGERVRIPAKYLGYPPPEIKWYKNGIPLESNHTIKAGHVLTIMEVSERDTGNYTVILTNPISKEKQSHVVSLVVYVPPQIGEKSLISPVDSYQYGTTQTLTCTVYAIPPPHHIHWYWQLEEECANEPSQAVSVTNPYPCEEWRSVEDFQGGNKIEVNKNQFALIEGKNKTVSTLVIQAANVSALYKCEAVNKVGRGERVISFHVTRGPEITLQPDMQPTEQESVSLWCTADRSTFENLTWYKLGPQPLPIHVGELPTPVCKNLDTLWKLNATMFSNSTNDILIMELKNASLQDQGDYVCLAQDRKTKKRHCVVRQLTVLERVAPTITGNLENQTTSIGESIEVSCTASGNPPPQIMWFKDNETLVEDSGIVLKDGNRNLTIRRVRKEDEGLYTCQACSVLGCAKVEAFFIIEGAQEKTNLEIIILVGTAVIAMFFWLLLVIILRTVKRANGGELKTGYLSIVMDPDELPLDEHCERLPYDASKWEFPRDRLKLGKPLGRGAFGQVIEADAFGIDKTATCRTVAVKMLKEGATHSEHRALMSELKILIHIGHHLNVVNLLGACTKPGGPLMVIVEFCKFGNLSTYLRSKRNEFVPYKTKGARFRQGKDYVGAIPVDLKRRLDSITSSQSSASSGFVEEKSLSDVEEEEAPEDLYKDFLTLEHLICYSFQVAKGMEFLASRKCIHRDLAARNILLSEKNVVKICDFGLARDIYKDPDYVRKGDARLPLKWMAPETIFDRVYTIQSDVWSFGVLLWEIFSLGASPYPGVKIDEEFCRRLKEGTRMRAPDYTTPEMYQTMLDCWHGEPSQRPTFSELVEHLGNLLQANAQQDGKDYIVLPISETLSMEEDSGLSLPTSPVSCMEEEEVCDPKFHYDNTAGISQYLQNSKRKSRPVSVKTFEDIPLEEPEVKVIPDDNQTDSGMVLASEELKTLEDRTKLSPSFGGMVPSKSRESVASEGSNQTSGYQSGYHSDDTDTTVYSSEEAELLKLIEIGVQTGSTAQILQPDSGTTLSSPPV

Serine/threonine-protein kinase PLK1, sequence (P53350 whole entry): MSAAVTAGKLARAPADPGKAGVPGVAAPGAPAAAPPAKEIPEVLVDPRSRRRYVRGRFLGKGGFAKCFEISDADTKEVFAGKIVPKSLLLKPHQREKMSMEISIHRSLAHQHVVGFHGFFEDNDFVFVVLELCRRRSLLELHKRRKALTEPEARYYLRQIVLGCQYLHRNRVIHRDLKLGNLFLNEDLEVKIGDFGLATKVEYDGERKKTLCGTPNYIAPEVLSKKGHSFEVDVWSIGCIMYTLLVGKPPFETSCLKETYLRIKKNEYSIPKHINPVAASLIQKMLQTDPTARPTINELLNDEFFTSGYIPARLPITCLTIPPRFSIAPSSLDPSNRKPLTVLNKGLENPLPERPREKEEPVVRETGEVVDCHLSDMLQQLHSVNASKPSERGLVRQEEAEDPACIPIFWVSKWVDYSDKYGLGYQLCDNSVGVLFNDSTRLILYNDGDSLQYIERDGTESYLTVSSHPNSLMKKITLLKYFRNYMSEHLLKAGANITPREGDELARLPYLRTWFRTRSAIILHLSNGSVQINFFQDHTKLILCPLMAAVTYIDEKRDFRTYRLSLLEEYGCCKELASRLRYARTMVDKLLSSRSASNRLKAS
Insulin receptor, sequence (P06213 28-758 limits assumed): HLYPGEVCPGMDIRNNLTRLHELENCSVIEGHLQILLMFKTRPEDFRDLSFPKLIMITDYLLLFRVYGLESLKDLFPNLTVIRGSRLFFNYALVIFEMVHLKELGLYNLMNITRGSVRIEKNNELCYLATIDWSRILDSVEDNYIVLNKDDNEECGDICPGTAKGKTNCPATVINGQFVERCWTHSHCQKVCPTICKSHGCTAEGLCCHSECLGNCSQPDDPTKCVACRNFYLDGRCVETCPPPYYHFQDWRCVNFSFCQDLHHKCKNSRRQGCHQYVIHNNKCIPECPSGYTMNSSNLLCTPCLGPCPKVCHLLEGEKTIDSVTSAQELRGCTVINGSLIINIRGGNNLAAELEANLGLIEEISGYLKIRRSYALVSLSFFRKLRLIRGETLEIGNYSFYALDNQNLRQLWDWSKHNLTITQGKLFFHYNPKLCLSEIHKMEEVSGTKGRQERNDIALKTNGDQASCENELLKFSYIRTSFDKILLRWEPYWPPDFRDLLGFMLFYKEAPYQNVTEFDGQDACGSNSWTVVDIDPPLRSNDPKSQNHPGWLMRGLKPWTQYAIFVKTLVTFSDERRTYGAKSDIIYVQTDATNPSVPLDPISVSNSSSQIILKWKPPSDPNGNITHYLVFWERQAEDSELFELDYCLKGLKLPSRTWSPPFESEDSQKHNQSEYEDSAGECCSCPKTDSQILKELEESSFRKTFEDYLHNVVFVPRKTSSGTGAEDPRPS
Insulin receptor, sequence (P06213 763-1382 limits assumed): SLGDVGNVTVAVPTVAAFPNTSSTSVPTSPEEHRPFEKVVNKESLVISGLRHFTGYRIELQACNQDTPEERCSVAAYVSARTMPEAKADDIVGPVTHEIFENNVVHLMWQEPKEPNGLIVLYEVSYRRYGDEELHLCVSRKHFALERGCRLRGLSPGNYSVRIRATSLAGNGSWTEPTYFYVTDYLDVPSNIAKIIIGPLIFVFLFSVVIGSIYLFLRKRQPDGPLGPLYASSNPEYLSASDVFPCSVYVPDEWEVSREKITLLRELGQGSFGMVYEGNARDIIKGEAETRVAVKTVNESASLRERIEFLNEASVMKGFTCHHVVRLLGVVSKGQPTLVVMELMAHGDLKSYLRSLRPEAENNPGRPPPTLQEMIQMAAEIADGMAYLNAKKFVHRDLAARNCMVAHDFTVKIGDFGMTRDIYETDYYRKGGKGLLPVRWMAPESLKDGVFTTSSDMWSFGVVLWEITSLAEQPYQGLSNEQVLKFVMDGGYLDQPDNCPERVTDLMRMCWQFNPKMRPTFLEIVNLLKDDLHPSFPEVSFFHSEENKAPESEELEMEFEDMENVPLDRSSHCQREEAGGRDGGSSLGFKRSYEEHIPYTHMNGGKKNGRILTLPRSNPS

| Compound | IC50 (Insulin receptor) | Activity (NCI60) | IC50 [1] | IC50 [2] |
| --- | --- | --- | --- | --- |
| COc1ccc(Nc2ncc3c(n2)-c2ccc(OC)cc2NC(=O)C3)cc1 | > 100 µM | Active | 0.35 µM | 0.05 µM |
| O=C1Cc2cnc3cc(-c4ccccc4)nn3c2-c2cnccc2N1 | > 100 µM | Active | > 100 µM | 2 µM |
| COc1ccc2c(c1)NC(=O)Cc1cnc3cc(-c4ccccc4)nn3c1-2 | 11 µM | Active | 17 µM | 1.8 µM |
| O=C1Cc2cnc(Nc3ccc(O)c(Cl)c3)nc2-c2ncccc2N1 | > 100 µM | Active | > 100 µM | 0.67 µM |
| Cc1ccc(Nc2ncc3c(n2)-c2ccccc2NC(=O)C3)cc1 | > 100 µM | Active | > 100 µM | 0.19 µM |
| O=C1Cc2cnc(Nc3cccc(O)c3)nc2-c2cnccc2N1 | > 100 µM | Active | 2.3 µM | 0.14 µM |
| O=C1Cc2cnc(Nc3ccc(O)cc3)nc2-c2cnccc2N1 | > 100 µM | Active | 2.6 µM | 0.13 µM |
| O=C1Cc2cnc3cc(-c4ccccc4)nn3c2-c2ncccc2N1 | > 100 µM | Active | > 100 µM | 16 µM |
| O=C1Cc2cnc3ncnn3c2-c2ncccc2N1 | > 100 µM | Active | > 100 µM | > 100 µM |
| Cn1c(=O)c2cc3c(nc2n(C)c1=O)-c1cnccc1NC(=O)C3 | > 100 µM | Active | > 100 µM | > 100 µM |
| O=C1Cc2cnc(Nc3ccc(O)cc3)nc2-c2ncccc2N1 | > 100 µM | Active | 55 µM | 2.7 µM |
| O=C1Cc2cnc3ccnn3c2-c2ccccc2N1 | > 100 µM | Active | > 100 µM | 12 µM |
| O=C1Cc2cc3c(=O)[nH]c(=O)[nH]c3nc2-c2cnccc2N1 | > 100 µM | Active | > 100 µM | > 100 µM |
| Cn1c(=O)c2cc3c(nc2n(C)c1=O)-c1ncccc1NC(=O)C3 | > 100 µM | Active | > 100 µM | > 100 µM |
| O=C1Cc2cnc(Nc3ccc([N+](=O)[O-])cc3)nc2-c2ccccc2N1 | 22 µM | Active | > 100 µM | 0.33 µM |
| COc1ccc2c(c1)NC(=O)Cc1cnc3ccnn3c1-2 | > 100 µM | Active | > 100 µM | 8.6 µM |
| Cn1c(=O)c2cc3c(nc2n(C)c1=O)-c1ccccc1NC(=O)C3 | > 100 µM | Active | > 100 µM | > 100 µM |
| O=C1Cc2cnc(Nc3ccccc3Br)nc2-c2ccccc2N1 | > 100 µM | Active | > 100 µM | 57 µM |
| O=C1Cc2cc3c(=O)[nH]c(=O)[nH]c3nc2-c2ncccc2N1 | > 100 µM | Active | > 100 µM | 66 µM |
| CCOc1ccc(Nc2ncc3c(n2)-c2ncccc2NC(=O)C3)cc1 | > 100 µM | Active | > 100 µM | 2 µM |
| O=C1Cc2cnc(Nc3ccccc3)nc2-c2ccccc2N1 | > 100 µM | Active | > 100 µM | 0.14 µM |
| COc1ccc2c(c1)NC(=O)Cc1cnc3ncnn3c1-2 | > 100 µM | Active | > 100 µM | > 100 µM |
| COc1ccc(Nc2ncc3c(n2)-c2cnccc2NC(=O)C3)cc1 | > 100 µM | Active | 2.5 µM | 0.19 µM |
| COc1ccc2c(c1)NC(=O)Cc1cc3c(=O)[nH]c(=O)[nH]c3nc1-2 | > 100 µM | Active | > 100 µM | > 100 µM |
| O=C1Cc2c([nH]c3ccc(Br)cc23)-c2ccccc2N1 |  | Active |  |  |
